Screening results deposited in PubChem by several laboratories.
Most compounds without a hit are left out; they make up all but 11% or so of the library.
Lmaj promast = reduces viability of Leishmania major promastigotes; resazurin fluorescence viability; inhibition, % at 10 µM; actives 9% (n = 200,000);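 also: promastigotes grown with compound for 44 hours at 28 °C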
Diaph act CS = activates diaphorase or chemically reduces, flagging diaphorase assay artifacts | Diaphorase/resazurin coupled assay, resorufin fluorescence, 16 min; hits give high values; 1 = vehicle wells, 0 = NADH-free wells | activation factor at 20 µM | actives 0.005% (n = 190,000) | AID 1229;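 active = diaphorase activity raised at least twofold by the compound at 20 µM; inactive = activation factor below 2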
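System – purified diaphorase enzyme from Clostridium kluyveri · Input – enzyme 0.07 U/mL final · Also added – final NADH 0.114 mM, resazurin 0.1 mM · Measured by – fluorescence of resorufin, 544 nm excitation, 590 nm emission · Timing – 16 min enzyme reaction, ambient temperature · Measure – resorufin increase flagging diaphorase activators or reducers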
G6PDH counter = counter-screen for G6PDH assay hits: L. mesenteroides G6PDH inhibition | actives 0.12% (n = 200,000) | Purified L. mesenteroides G6PDH, diaphorase/resazurin coupled fluorescence, 45 min | AID 1020 | inhibition, % at 5 µM
WT yeast gro inh = growth inhibition of WT yeast, mitochondrial fusion screen; inhibition, % at 10 µM; mitochondrial fusion phenotypic screen, WT strain; actives 2.1% (n = 190,000); in the data active = inhibition above about 58%; tested in S. cerevisiae
Diaphorase inh = counter-screen for diaphorase-based assays: diaphorase inhibitors and chemical oxidizers | diaphorase resazurin-to-resorufin fluorescence, NADH, 16 min; bacterial (C. kluyveri) enzyme, not human | inhibition, % at 20 µM | actives 0.69% (n = 190,000) | AID 1217;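 active = primary screen inhibition at 20 µM above a set limit, cut at about 50% in these data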;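 also: plate controls were DMSO with full reaction for no effect and wells lacking NADH for full effect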
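Benchmarks: positive control wells lacking NADH, neutral wells with DMSO only. System: bacterial diaphorase enzyme (C. kluyveri). Input: 0.14 U/mL diaphorase, enzyme working solution. Detection: resorufin fluorescence, excitation 544 nm, emission 590 nm. Times: 16-min room-temperature incubation before reading.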
* = called active by the depositor; · = no result shown. Rule as the data show it, unless noted: active = inhibition above about 50%; inactive = the rest.

SMILES	Lmaj promast	Diaph act CS	G6PDH counter	WT yeast gro inh	Diaphorase inh
COc1ccc(Nc2c3c(nc4ccccc24)CCCC3)cc1OC	88*	1	-5	5	0
CCCCN(CCCC)C(=S)N/N=C/c1c(C)[nH]n(-c2ccccc2)c1=O	96*	0.9	-1	42	12
O=C(N1CCN=C1SCc1cccnc1)C12CC3CC(CC(C3)C1)C2	13	0.9	12	6	6
COc1ccc(C2CCCN2C(=O)Nc2ccc(Cl)cc2)cc1OC (configuration not stated)	2	0.8	-1	14	22
Cc1ccc(CNS(=O)(=O)N(C)C)cc1	-1	0.9	5	19	9
O=C(/C=C/c1c[nH]c2ccccc12)c1cccc2ccccc12	8	0.7	-15	61*	26
N#CC(C#N)=C1C=CC=CN1/C(=C\c1ccco1)C(=O)c1ccc(Br)cc1	24	0.9	7	71*	12
COc1ccccc1NS(=O)(=O)c1cc(C(=O)N2CC(C)CC(C)C2)ccc1C (configuration not stated)	8	0.9	7	26	7
COc1ccccc1OCCCOc1c(Cl)cc(C)cc1Cl	-3	0.9	9	4	8
CCOC(=O)c1c(N)sc(C(O)(C(F)(F)F)C(F)(F)F)c1-c1ccc(Cl)cc1	29	0.7	3	96*	27
COC(=O)c1ccc(CN2CCN(CCC(C)C)C(CCO)C2)cc1 (configuration not stated)	62*	1	4	13	0
COC(=O)[C@@H]1C[C@H]1[C@@H](NC(=O)c1ccccc1)c1ccccc1	-3	0.9	15	-9	14
C=CCn1c[n+](CC(=O)c2ccc(Br)s2)c2ccccc21	3	1.1	7	-1	-10
COC(=O)C(C#N)c1nc2ccccc2nc1N1CCN(Cc2ccc3c(c2)OCO3)CC1 (configuration not stated)	·	1	0	·	2
Clc1cccc(CNCCNCc2cccc(Cl)c2)c1	75*	0.9	7	15	10
COCCCNC(=S)NC1CC2CCC(C1)N2Cc1ccccc1 (configuration not stated)	24	·	5	15	·
CCOC(=O)C1CCN(Cc2ccccc2C)CC1	89*	1	5	11	0
Cc1nnc(N2CCN(c3ccccc3)CC2)c2nn(-c3ccccc3F)c(C)c12	20	·	·	·	·
COc1cc(/C=N/NC(=S)Nc2cccc(S(=O)(=O)N(C)C)c2)ccc1O	67*	0.9	3	2	13
CCOc1ccc(NC(=O)CN2CCN(C3c4ccccc4-c4ccccc43)CC2)cc1	90*	0.8	5	45	20
COc1ccc(CN(C(=S)Nc2ccccc2)C2CC(=O)N(c3ccccc3)C2=O)cc1 (configuration not stated)	25	0.8	-2	-12	16
CCOC(=O)c1ccc(N2CCN(C(C)=O)CC2)c(NC(=O)c2cccnc2)c1	-3	0.8	16	5	21
COc1cc(CNCCc2ccccc2F)ccc1OCc1ccc(Cl)nc1	100*	0.9	-4	14	8
Cc1ccc2oc(=O)c(/C=C(\O)C(C)(C)C)nc2c1	1	0.9	0	-19	9
COc1ccc(Cn2nnnc2C(c2cccnc2)N2CCN(c3ccc(O)cc3)CC2)cc1 (configuration not stated)	94*	0.7	6	2	26
SMILES	Lmaj promast	Diaph act CS	G6PDH counter	WT yeast gro inh	Diaphorase inh
N=c1n(CCO)c2ccccc2n1Cc1ccc(Cl)cc1	9	0.8	4	-3	20
CC(O)CNc1nc2ccccc2n1-c1ncnc2sc3c(c12)CCC3 (configuration not stated)	74*	0.8	7	15	17
COc1ccc2nc(NC(=O)Cc3cccs3)sc2c1	59*	0.9	-6	22	11
CC(=O)N1CCN(C(=S)Nc2cc(S(=O)(=O)N3CCOCC3)ccc2Cl)CC1	-3	1	3	-8	2
O=S(=O)(c1ccc2ccccc2c1)N1CCN(C(=S)Nc2ccc(F)c(Cl)c2)CC1	90*	0.9	-4	0	9
CCOC(=O)c1sc(N)c(C#N)c1COC(=O)CNC(=O)c1ccccc1	-1	0.9	-1	-5	12
Cn1c(SCC(=O)c2ccc3c(c2)OCCO3)nnc1C1CC1	1	0.9	3	-9	8
O=C1C(Cc2ccc(F)cc2)SC(=Nc2ccccc2)N1c1ccccc1 (configuration not stated)	41	0.8	-10	2	19
